The source made the active and inactive calls. No cut-off for these calls is given here.
Columns and labels:
Aspergillus nidulans [1] = experiment: Anifungal activity against Aspergillus nidulans MAD4096 assessed as growth inhibition after 72 hrs by Neubauer chamber analysis; format: functional, organism-based
Procedure, shortened: (§1)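 A. nidulans prototroph strains (wild type MAD4096; crzAΔ MAD4100) were point-inoculated with 10^3 conidia, counted by Neubauer chamber, onto 1 ml AMM. The medium contained inhibitor from a 50 mM DMSO stock added to the melted agar, with a matching DMSO control. Colonial growth was evaluated photographically after 72 h at 37°C.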

[2] = molecular target: Glycogen synthase kinase-3 beta (Homo sapiens, UniProt P49841); experiment: Inhibition of human recombinant GSK3beta expressed in Escherichia coli using GS-1 as substrate incubated for 20 mins by gamma[32P]ATP-based scintillation counting analysis
Chain of Glycogen synthase kinase-3 beta (P49841 whole entry): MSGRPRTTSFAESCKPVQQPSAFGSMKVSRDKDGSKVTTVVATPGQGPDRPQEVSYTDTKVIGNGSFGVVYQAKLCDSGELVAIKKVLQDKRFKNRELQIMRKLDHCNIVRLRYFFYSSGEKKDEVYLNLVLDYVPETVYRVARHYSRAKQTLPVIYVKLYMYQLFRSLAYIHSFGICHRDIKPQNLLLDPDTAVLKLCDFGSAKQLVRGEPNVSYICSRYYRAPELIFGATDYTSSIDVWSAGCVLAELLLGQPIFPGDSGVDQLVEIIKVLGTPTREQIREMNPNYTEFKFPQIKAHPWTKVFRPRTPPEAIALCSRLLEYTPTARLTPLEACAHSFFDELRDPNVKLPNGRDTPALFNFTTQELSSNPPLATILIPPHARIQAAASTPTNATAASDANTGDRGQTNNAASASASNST

Aspergillus nidulans [3] = experiment: Anifungal activity against Aspergillus nidulans MAD4100 deficient in crzA assessed as growth inhibition after 72 hrs by Neubauer chamber analysis; format: functional, organism-based; procedure, shortened: as §1
Aspergillus nidulans [4] = experiment: Anifungal activity against Aspergillus nidulans MAD4097 deficient in sltA assessed as growth inhibition after 72 hrs by Neubauer chamber analysis; format: functional, organism-based
Procedure, shortened: (§2)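 A. nidulans sltA-deleted prototroph MAD4097, alongside wild-type MAD4096 and crzA-null MAD4100, tested on solid minimal medium (AMM) containing increasing inhibitor concentrations, added from DMSO stock (stock 50 mM); equal DMSO in control medium. 10^3 spores (Neubauer chamber count) centrally inoculated per well; 37°C for 72 h, colonies then photographed and colonial growth evaluated.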

Aspergillus fumigatus [5] = experiment: Anifungal activity against Aspergillus fumigatus CM237 assessed as growth inhibition at 5 uM after 48 hrs by Neubauer chamber analysis; format: functional, organism-based
Procedure, shortened: (§3)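 Wild-type prototroph A. fumigatus strains (CM237, AF293, CBS144) grown on solid minimal medium (AMM) with inhibitor added from DMSO stock (stock 50 mM); DMSO-only medium as control. 10^3 spores (counted by Neubauer chamber) centrally point-inoculated per well; incubated at 37°C, colonial growth scored after 48 and 72 h.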

Aspergillus fumigatus [6] = experiment: Anifungal activity against Aspergillus fumigatus AF293 assessed as growth inhibition at 5 uM after 48 hrs by Neubauer chamber analysis; format: functional; procedure, shortened: as §3
Aspergillus fumigatus [7] = experiment: Anifungal activity against Aspergillus fumigatus AF293 assessed as growth inhibition at 5 uM after 72 hrs by Neubauer chamber analysis; format: functional; procedure, shortened: as §3
Aspergillus fumigatus [8] = experiment: Anifungal activity against Aspergillus fumigatus CBS144 assessed as growth inhibition at 5 uM after 48 to 72 hrs by Neubauer chamber analysis; format: functional, organism-based; procedure, shortened: as §3
Aspergillus fumigatus [9] = experiment: Anifungal activity against Aspergillus fumigatus CM237 assessed as growth inhibition at 5 uM after 72 hrs by Neubauer chamber analysis; format: functional, organism-based; procedure, shortened: as §3
Aspergillus fumigatus [10] = experiment: Anifungal activity against Aspergillus fumigatus CBS144 assessed as growth inhibition at 50 uM after 48 to 72 hrs by Neubauer chamber analysis; format: functional, organism-based
Procedure, shortened: (§4)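 A. fumigatus wild-type prototroph conidia were used, 10^3 spores counted by Neubauer chamber and inoculated centrally onto 1 ml AMM. Inhibitors were dissolved in DMSO from 50 mM stocks and added to melted medium, with a DMSO-only control. Colonial growth was scored at 37°C after 48 and 72 h.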

Aspergillus fumigatus [11] = experiment: Anifungal activity against Aspergillus fumigatus CM237 assessed as growth inhibition at 50 uM after 48 to 72 hrs by Neubauer chamber analysis; format: functional, organism-based; procedure, shortened: as §4
Aspergillus fumigatus [12] = experiment: Anifungal activity against Aspergillus fumigatus AF293 assessed as growth inhibition at 50 uM after 48 to 72 hrs by Neubauer chamber analysis; format: functional; procedure, shortened: as §4
Aspergillus nidulans [13] = experiment: Anifungal activity against Aspergillus nidulans MAD4096 assessed as growth inhibition at 50 uM after 72 hrs by Neubauer chamber analysis; format: functional, organism-based; procedure, shortened: as §1
Aspergillus nidulans [14] = experiment: Anifungal activity against Aspergillus nidulans MAD4097 deficient in sltA assessed as reduction in colonial diameter at 10 uM after 72 hrs by Neubauer chamber analysis; format: functional; conditions: MAD4097, 72 h; procedure, shortened: as §2
Aspergillus fumigatus [15] = experiment: Anifungal activity against Aspergillus fumigatus CM237 assessed as growth inhibition at 100 uM after 48 to 72 hrs by Neubauer chamber analysis; format: functional, organism-based; procedure, shortened: as §4
Aspergillus fumigatus [16] = experiment: Anifungal activity against Aspergillus fumigatus AF293 assessed as growth inhibition at 100 uM after 48 to 72 hrs by Neubauer chamber analysis; format: functional; procedure, shortened: as §4
Aspergillus nidulans [17] = experiment: Anifungal activity against Aspergillus nidulans MAD4097 deficient in sltA assessed as reduction in colonial diameter at 50 uM after 72 hrs by Neubauer chamber analysis; format: functional, organism-based; procedure, shortened: as §2
Aspergillus fumigatus [18] = experiment: Anifungal activity against Aspergillus fumigatus CBS144 assessed as growth inhibition at 100 uM after 48 to 72 hrs by Neubauer chamber analysis; format: functional, organism-based; procedure, shortened: as §4

## COc1ccc(CNC(=O)Nc2nc(C)c(C(C)=O)s2)cc1
Aspergillus nidulans [1]
  growth inhibition (GI): inactive
[2]
  IC50: 600 nM
Aspergillus nidulans [3]
  growth inhibition (GI): inactive

## O=C(CCl)c1scc(Br)c1Br
Aspergillus nidulans [4]
  growth inhibition (GI): Active
Aspergillus fumigatus [5]
  growth inhibition (GI): Active
Aspergillus fumigatus [6]
  growth inhibition (GI): Active
Aspergillus fumigatus [7]
  growth inhibition (GI): inactive
Aspergillus fumigatus [8]
  growth inhibition (GI): Active
Aspergillus fumigatus [9]
  growth inhibition (GI): inactive
Aspergillus nidulans [3]
  growth inhibition (GI): inactive

## Cn1sc(=O)n(Cc2ccccc2)c1=O
Aspergillus fumigatus [10]
  growth inhibition (GI): Active
Aspergillus fumigatus [11]
  growth inhibition (GI): Active
Aspergillus fumigatus [12]
  growth inhibition (GI): Active
Aspergillus nidulans [13]
  growth inhibition (GI): Active
Aspergillus nidulans [14]
  inhibition at 10 µM: 50%
Aspergillus nidulans [3]
  growth inhibition (GI): inactive

## CCCCCCCCCCCC(=O)NNC(=O)c1c(O)c2ccccc2n(CC)c1=O
Aspergillus nidulans [1]
  growth inhibition (GI): inactive
[2]
  IC50: 2800 nM
Aspergillus nidulans [3]
  growth inhibition (GI): inactive

## O=c1sn(-c2cccc3ccccc23)c(=O)n1Cc1ccccc1
Aspergillus fumigatus [15]
  growth inhibition (GI): inactive
Aspergillus nidulans [1]
  growth inhibition (GI): inactive
Aspergillus fumigatus [16]
  growth inhibition (GI): inactive
Aspergillus nidulans [17]
  inhibition: Active
Aspergillus fumigatus [18]
  growth inhibition (GI): inactive
Aspergillus nidulans [3]
  growth inhibition (GI): inactive
